Series [1] concerns the target Microtubule-associated protein tau (Homo sapiens, UniProt P10636). In words: Binding affinity to heparin induced human Tau 441 at 50 pM to 500 nM after 30 mins.
A short description of series [2]: Drug uptake in human globus pallidus using bielschowsky staining by autoradiography analysis. It counts as ADME, tissue-based. The essentials:
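PSP patient brain blocks were cut into 20 μm cryostat sections on slides and incubated with tracer for 10 min. Slides were washed, dried and exposed to film for 5 min. The same slides were then stained by modified Bielschowsky staining to locate tau NFTs for colocalization.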

Series [3] concerns Brain. In words: Drug uptake in rhesus monkey brain at 5.4 mCi, iv at 3 mins by MicroPET analysis. It counts as ADME, organism-based, Macaca mulatta. As to conditions: in vivo, 0.05 h; call rule not given here.
For a further series, the system named is Cortex. In words: Drug uptake in human Tau expressing Sprague-Dawley rat cortex at 1 to 10 mCi by autoradiography analysis relative to wild type Sprague-Dawley rat brain. It counts as ADME, tissue-based. Particulars: in vivo.
A further series has as its system Rattus norvegicus. Briefly: Metabolic stability in anesthetized iv dosed Sprague-Dawley rat […] and HPLC analysis. It counts as ADME, organism-based. Particulars: in vivo, in the assay text read “5 to 30 mins” for “5 to 60 mins”. A digest of the protocol: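 Sprague-Dawley rats, anesthetized, received tracer via tail vein (three per time point). They were allowed to wake, then reanesthetized and sacrificed at 5, 15 and 30 min. Blood collected at each time was centrifuged, and the plasma was analyzed by HPLC and radio-TLC for parent and radioactive metabolites.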

For the next series, the system named is Hippocampus. Briefly: Drug uptake in human Tau expressing Sprague-Dawley rat hippocampus at 1 to 10 mCi by autoradiography analysis relative to wild type Sprague-Dawley rat brain. It counts as ADME, tissue-based. Particulars: in vivo.
The nature of series [4]: Octanol-water partition coefficient, log P of the compound. It counts as physicochemical.
The test system of the next series is Liver. Briefly: Biodistribution in iv dosed Sprague-Dawley rat liver after 5 to 60 mins by gamma counting. It counts as ADME, organism-based. As to conditions: in vivo. A digest of the protocol: (§1)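 Tracer reconstituted in ethanolic saline and injected via tail vein into anesthetized Sprague-Dawley rats (three per time point). Rats were allowed to wake, then reanesthetized and sacrificed at 5, 30 and 60 min postinjection for tissue distribution.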

A further series has as its system Kidney. In words: Biodistribution in iv dosed Sprague-Dawley rat kidney after 5 to 60 mins by gamma counting. It counts as ADME, organism-based. As to conditions: in vivo. A digest of the protocol:
as §1

The subject of series [5] is Brain. In words: Drug uptake in human Tau expressing Sprague-Dawley rat brain at 1 to 10 mCi by autoradiography analysis. It counts as ADME, tissue-based. Particulars: in vivo.
Series [6] has as its system Brain. In words: Drug uptake in wild type Sprague-Dawley rat brain at 1 to 10 mCi by autoradiography analysis. It counts as ADME, tissue-based. Particulars: in vivo.
The test system of series [7] is Brain. In words: Drug uptake in Sprague-Dawley rat brain at 0.95 mCi, iv after 60 mins by MicroPET analysis. It counts as ADME, organism-based. Particulars: in vivo, 1 h.
For series [8], the system named is Brain. In words: Drug uptake in rhesus monkey brain at 5.4 mCi, iv after 3 mins by MicroPET analysis. As to conditions: in vivo, 0.05 h. It counts as ADME, organism-based, Macaca mulatta.
Series [9] relates to Brain. In words: Biodistribution in iv dosed Sprague-Dawley rat brain after 5 to 60 mins by gamma counting. It counts as ADME, organism-based. Particulars: in vivo. The essentials: as §1

The values below come from ChEMBL document CHEMBL2203218, “Evaluation of [(11)C]N-Methyl Lansoprazole as a Radiopharmaceutical for PET Imaging of Tau Neurofibrillary Tangles” (ACS Med Chem Lett, 2012).

Microtubule-associated protein tau, sequence (P10636 whole entry): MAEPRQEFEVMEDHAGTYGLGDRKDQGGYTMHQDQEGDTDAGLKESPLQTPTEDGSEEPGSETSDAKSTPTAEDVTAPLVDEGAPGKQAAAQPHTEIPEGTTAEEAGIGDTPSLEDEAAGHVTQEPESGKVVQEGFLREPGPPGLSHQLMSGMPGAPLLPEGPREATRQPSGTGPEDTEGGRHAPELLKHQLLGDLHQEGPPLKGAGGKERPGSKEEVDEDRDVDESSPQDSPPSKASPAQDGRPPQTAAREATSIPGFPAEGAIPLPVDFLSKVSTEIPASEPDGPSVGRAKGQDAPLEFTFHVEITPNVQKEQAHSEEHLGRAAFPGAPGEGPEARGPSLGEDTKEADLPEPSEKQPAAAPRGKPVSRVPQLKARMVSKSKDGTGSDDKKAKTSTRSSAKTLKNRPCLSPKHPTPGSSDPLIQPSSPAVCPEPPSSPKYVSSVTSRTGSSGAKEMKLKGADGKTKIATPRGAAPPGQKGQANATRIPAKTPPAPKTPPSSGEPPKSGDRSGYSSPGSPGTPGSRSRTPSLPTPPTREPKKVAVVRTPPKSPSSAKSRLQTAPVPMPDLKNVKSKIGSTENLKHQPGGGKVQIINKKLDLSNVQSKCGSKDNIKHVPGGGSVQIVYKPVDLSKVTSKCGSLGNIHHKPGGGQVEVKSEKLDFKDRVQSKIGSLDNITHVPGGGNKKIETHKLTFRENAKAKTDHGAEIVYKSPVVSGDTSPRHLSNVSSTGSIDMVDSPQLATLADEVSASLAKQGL

`Cc1c(OCC(F)(F)F)ccnc1C[S+]([O-])c1nc2ccccc2n1C` (stereo unspecified) returned a Bmax in [1] (tested as the 11C-labelled form) of 0.214 fmol/µg.

Broadly, the Ki is a measure of affinity in units of concentration, obtained from inhibition or displacement. As to `Cc1c(OCC(F)(F)F)ccnc1C[S+]([O-])c1nc2ccccc2[nH]1` (stereo unspecified) [LANSOPRAZOLE], in [1], the Ki was 2.5 nM.

What is called logP is a log measure of how a compound divides between an organic and an aqueous phase. The Kd is the concentration at which binding is half-saturated. Regarding `Cc1c(OCC(F)(F)F)ccnc1C[S+]([O-])c1nc2ccccc2n1[11CH3]` (stereo unspecified), the Drug uptake result is reported as “Active” in [2]; 1600 nCi/cc with Brain [3]; 12% in the series with Cortex; 4% in the series on Hippocampus; “Active” in the series with Liver; “Active” in the series on Kidney. Moreover, the Drug uptake entry in the series with Brain [5] is listed as “Active”; in the series on Brain [6], “Active”; in the series on Brain [7], “Not Active”; with Brain [8], 500 nCi/cc; with Brain [9], “Not Active”. Also, the Stability entry in the series on Rattus norvegicus is on record as “Unstable”. Also, the logP in [4] stood at 2.18. Further, binding in series [1] was put at a Kd of 0.7 nM.
